Assay results collected from several papers.
Each line is one published result; the experiments were not run side by side.
Target: Serine/threonine-protein kinase WNK4 (WNK4, Homo sapiens, UniProt Q96J92)

CNC(=O)[C@@H]1CC[C@@H](n2c(-c3ccc4cnccc4c3)nc3ccc(C(=O)NCc4cccc(C(N)=O)c4)cc32)C1  remaining binding (binding; competition with immobilised ligand; 1 µM): 100%
CN(CCCC(F)(F)F)c1nccc(-c2cnn3ncccc23)n1  remaining binding (binding; 1 µM): 91%
CCCCN(CCCC)C(=O)CN1C[C@H](c2cc(OC)c3c(c2)OCO3)[C@@H](C(=O)O)[C@@H]1CC(C)(C)CCC  remaining binding (cell-free assay; competition with immobilised ligand; 1 µM): 97.9%
F[C@@H]1CCN(c2nccc(-c3cnn4ncccc34)n2)C1  remaining binding (binding; 1 µM): 91%
C=CC(=O)N1CCC(C(=O)NCC(=O)N2CCN(c3nc(-c4cnc(N)nc4C(F)F)nc(N4CCOCC4)n3)CC2)CC1  remaining binding (binding; competition with immobilised ligand; 1 µM): 92%
CN(C)c1ncc(F)c(-c2cnn3ncccc23)n1  remaining binding (binding; 1 µM): 91%
C[C@@H](c1ccc(-n2cnc3c(N)ncnc32)cc1)N1CCc2nn(C)c(Cc3ccccc3)c2C1=O  remaining binding (binding; competition with immobilised ligand; 0.1 µM): 75%
COc1ccnn2ncc(-c3ccnc(N(C)C)n3)c12  remaining binding (binding; 1 µM): 100%
O=C(Nc1ccc(Oc2ccc(F)cc2)cc1)N1CCc2ncccc2[C@H]1c1ccc(F)cc1  remaining binding (cell-free assay; competition with immobilised ligand; 1 µM): 85%
O=C(c1ccc(Nc2nccc(-c3cc4ccccc4s3)n2)cc1)N1CCC(N2CCCC2)CC1  remaining binding (binding; competition with immobilised ligand; 1 µM): 92%
C[C@H]1CCN(c2nccc(-c3cnn4ncccc34)n2)C1  remaining binding (binding; 1 µM): 79%
COc1cnc(Nc2cccc(S(N)(=O)=O)c2)nc1N1CCN(c2ccccc2)C(=O)C1  remaining binding (binding; competition with immobilised ligand; 1 µM): 89%
CC(=O)c1c(NS(C)(=O)=O)c2cc(-c3ccc(Cl)cc3)c(-c3ccc(Cl)cc3Cl)nc2n(C)c1=O  remaining binding (cell-free assay; competition with immobilised ligand; 1 µM): 96%
N[C@@H]1CCN(c2nccc(-c3cnn4ncccc34)n2)C1  remaining binding (binding; 1 µM): 100%
COc1ncc2cc3ccccc3nc2c1C#N  remaining binding (cell-free assay; competition with immobilised ligand; 5 µM): 80%
CC(=O)N1CCC(c2ccc(C(=O)NC(=N)N)cc2C(F)(F)F)CC1  remaining binding (cell-free assay; competition with immobilised ligand; 1 µM): 100%
O=C(NCCCN1CCOCC1)c1ccc(Nc2ncc(Cl)c(-c3ccc(Cl)s3)n2)cc1  remaining binding (binding; competition with immobilised ligand; 1 µM): 99%
Cc1nc(Cc2cccc(C(F)(F)F)c2)sc1-c1ccc(C(N)=O)nc1  remaining binding (cell-free assay; competition with immobilised ligand; 1 µM): 100%
O=C(NCC1CCOCC1)c1n[nH]cc1NC(=O)c1c(F)cccc1F  remaining binding (binding; competition with immobilised ligand; 1 µM): 86%
Cc1nc(N2CC[C@@H](O)C2)ncc1-c1cc(C(F)(F)F)cc2[nH]ncc12  remaining binding (binding; competition with immobilised ligand; 1 µM): 95%
O=C(c1ccc(Nc2ncc(Cl)c(-c3ccc(Cl)s3)n2)cc1)N1CCC(N2CCCC2)CC1  remaining binding (binding; competition with immobilised ligand; 1 µM): 100%
